Experimental data taken from ChEMBL document CHEMBL3875169, “Synthesis, in vitro anticancer and antibacterial activities and in silico studies of new 4-substituted 1,2,3-triazole-coumarin hybrids” (Eur J Med Chem, 2016).

What was measured:
[1] = Growth inhibition of human A549 cells after 72 hrs by MTT assay; type: functional, cell-based; details: A549, 72 h
Procedure, shortened: (§1)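 Monolayers in DMEM with 10% FBS, 2 mM L-glutamine and penicillin/streptomycin, 37 °C, 5% CO2; 5000 cells/well seeded day 0. Compounds added as five 10-fold dilutions (0.01–100 µM), DMSO ≤0.1%, for 72 h. MTT absorbance converted to percentage growth (NIH formulas); IC50 by linear regression between bracketing concentrations, highest concentration reported with ">" when not reached. Quadruplicate points, three experiments.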

[2] = Growth inhibition of human HepG2 cells after 72 hrs by MTT assay; type: functional, cell-based; details: HepG2, 72 h; procedure, shortened: as §1
[3] = Growth inhibition of human CFPAC-1 cells after 72 hrs by MTT assay; type: functional, cell-based; details: CFPAC-1, 72 h; procedure, shortened: as §1
[4] = Growth inhibition of human HeLa cells after 72 hrs by MTT assay; type: functional, cell-based; procedure, shortened: as §1
[5] = Growth inhibition of human SW620 cells after 72 hrs by MTT assay; type: functional, cell-based; details: SW-620, 72 h; procedure, shortened: as §1
HepG2 = assay: Selectivity index, ratio of IC50 for […] cells to IC50 for human HepG2 cells; type: functional
[6] = Induction of apoptosis in human HepG2 cells assessed as late apoptotic cells at 2 times antiproliferative IC50 after 48 hrs by Annexin-V FITC/propidium iodide staining based fluorescence microscopic method (reference value: 0%); type: functional
[7] = Induction of apoptosis in human HepG2 cells assessed as viable cells at 2 times antiproliferative IC50 after 48 hrs by Annexin-V FITC/propidium iodide staining based fluorescence microscopic method (reference value: 94.2%); type: functional
[8] = Induction of apoptosis in human HepG2 cells assessed as early apoptotic cells at 2 times antiproliferative IC50 after 48 hrs by Annexin-V FITC/propidium iodide staining based fluorescence microscopic method (reference value: 0.6%); type: functional
[9] = Induction of apoptosis in human HepG2 cells assessed as secondary necrotic cells at 2 times antiproliferative IC50 after 48 hrs by Annexin-V FITC/propidium iodide staining based fluorescence microscopic method (reference value: 5.2%); type: functional

O=c1cc(Cn2cc(Cn3ccc4cc(I)ccc43)nn2)c2ccc(O)cc2o1
IC50 [1]: 28.6 µM | IC50 [2]: 8.57 µM | IC50 [3]: 29.9 µM | IC50 [4]: 14.2 µM | IC50 [5]: 34.3 µM | Ratio IC50 (HepG2): 3 | Activity [6]: 9.2% | Activity [7]: 85% | Activity [8]: 5.8% | Activity [9]: 0%
